Screening data as filed in PubChem.
PLC-beta3 inh = inhibitors of human phospholipase C beta3. Purified PLC-beta3, fluorogenic substrate, fluorescence. inhibition, % at 12.2 µM. 370,000 tested, 0.18% active
PvdQ acylase = P. aeruginosa PvdQ acylase inhibition; purified PvdQ acylase, fluorescence plate reader; 340,000 tested, 0.063% active; inhibition, % at 10 µM; AID 488965; in the data active = inhibition above about 30%, passing the limit was not always enough
PLC-gamma1 inh = blocks human PLC-gamma1 enzyme activity; P19174; purified PLC-gamma1, fluorogenic substrate, fluorescence; inhibition, % at 12.2 µM; 370,000 tested, 0.84% active; AID 720700; in the data active = inhibition above about 9.5%
Target sequence (P19174 whole entry, looked up): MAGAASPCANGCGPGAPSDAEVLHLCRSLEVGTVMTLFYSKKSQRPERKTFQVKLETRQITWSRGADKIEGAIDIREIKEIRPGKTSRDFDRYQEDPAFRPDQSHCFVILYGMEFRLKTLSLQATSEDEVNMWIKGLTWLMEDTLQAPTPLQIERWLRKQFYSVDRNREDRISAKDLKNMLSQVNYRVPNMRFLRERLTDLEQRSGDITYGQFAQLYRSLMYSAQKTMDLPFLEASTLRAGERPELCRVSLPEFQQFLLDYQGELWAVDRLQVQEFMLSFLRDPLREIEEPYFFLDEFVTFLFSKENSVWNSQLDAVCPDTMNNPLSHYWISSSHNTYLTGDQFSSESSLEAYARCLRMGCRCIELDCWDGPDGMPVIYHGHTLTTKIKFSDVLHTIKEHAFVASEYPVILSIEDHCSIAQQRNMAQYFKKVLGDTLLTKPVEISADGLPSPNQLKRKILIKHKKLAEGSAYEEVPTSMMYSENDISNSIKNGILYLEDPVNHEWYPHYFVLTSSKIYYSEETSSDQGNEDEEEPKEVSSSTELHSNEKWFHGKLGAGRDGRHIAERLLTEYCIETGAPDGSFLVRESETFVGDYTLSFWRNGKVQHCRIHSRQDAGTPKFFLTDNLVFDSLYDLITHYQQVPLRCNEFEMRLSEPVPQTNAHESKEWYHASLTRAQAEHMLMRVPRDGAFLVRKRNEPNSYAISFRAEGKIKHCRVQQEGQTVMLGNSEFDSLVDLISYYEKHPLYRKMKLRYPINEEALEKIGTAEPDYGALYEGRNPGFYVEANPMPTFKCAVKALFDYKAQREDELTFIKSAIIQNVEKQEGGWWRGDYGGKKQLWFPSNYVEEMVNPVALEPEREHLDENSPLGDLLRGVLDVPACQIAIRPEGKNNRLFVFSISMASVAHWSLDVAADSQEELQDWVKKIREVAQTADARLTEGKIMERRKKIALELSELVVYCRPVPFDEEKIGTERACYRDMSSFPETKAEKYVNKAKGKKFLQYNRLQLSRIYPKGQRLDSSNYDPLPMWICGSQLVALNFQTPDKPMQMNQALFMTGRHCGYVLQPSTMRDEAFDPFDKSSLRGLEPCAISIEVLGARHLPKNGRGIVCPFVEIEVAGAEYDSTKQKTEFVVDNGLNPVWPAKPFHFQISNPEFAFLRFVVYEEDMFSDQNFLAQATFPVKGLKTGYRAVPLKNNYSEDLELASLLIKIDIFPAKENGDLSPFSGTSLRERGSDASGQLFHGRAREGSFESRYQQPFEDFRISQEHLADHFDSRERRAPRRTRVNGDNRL
VIM-2 inh = blocks Pseudomonas aeruginosa VIM-2 metallo-beta-lactamase; purified VIM-2, nitrocefin hydrolysis, epi-absorbance fluorescence; inhibition, % at 5.6 µM; 290,000 tested, 0.89% active;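 active = inhibition above the mean of all tested compounds plus 3 SD, cutoff set per screening run, cut at about 7.5% in these data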;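 note: red hydrolysis product quenches plate fluorescence so inhibitors raise well fluorescence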
IMP-1 inhibitor = blocks Pseudomonas aeruginosa IMP-1 metallo-beta-lactamase; inhibition, % at 5.6 µM; 290,000 tested, 0.45% active; purified IMP-1, nitrocefin hydrolysis, epi-absorbance fluorescence;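 active = inhibition above the mean plus 3 SD of all compounds in the same screening run, cut at about 4.5% in these data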
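Test system: recombinant IMP-1 enzyme, purified / Medium: HEPES buffer pH 7.1 with ZnSO4 and Brij 35 / Doses: single dose, 5.6 µM / Times: 25 °C, 15 min preincubation, 25 min reaction / Detection: Epi-absorbance via hydrolysed-nitrocefin quenching of white-plate fluorescence, 480/530 nm, EDTA stop / Evaluation: percent inhibition from optical density relative to buffer-blank wells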
PLCg1 ctr = inhibits human PLC-gamma1 in PLC-beta3 counter-screen | shares compounds with PLC-gamma1 inh | purified PLC-gamma1, fluorogenic substrate, fluorescence | inhibition, % at 12.3 µM | 3,300 tested, 3.1% active | AID 743258; in the data active = inhibition above about 9.5%
PLCb3 confirm = confirmation of human PLC-beta3 inhibitors | shares compounds with PLC-gamma1 inh | inhibition, % at 12.3 µM | purified PLC-beta3, fluorogenic substrate fluorescence | 3,300 tested, 1% active
Hits are given with their value; n = inactive; x = not tested or not shown. An excerpt weighted towards active compounds, which were near 2% of everything screened. Cut-off read from the data, not from the text of the source, unless noted: active = inhibition above about 11%; inactive = the rest.

SMILES | PLC-beta3 inh | PvdQ acylase | PLC-gamma1 inh | VIM-2 inh | IMP-1 inhibitor | PLCg1 ctr | PLCb3 confirm
O=C(O)c1cccc(-n2cccc2/C=C2/NC(=O)N(c3cccc(Cl)c3)C2=O)c1 | n | n | n | n | n | x | x
O=C(O)CC(C(=O)Nc1cccc(C(F)(F)F)c1)C1CCCO1 (stereo unspecified) | n | n | 16 | n | n | n | n
O=[N+]([O-])c1c(Nc2ccccc2O)cc(N2CCOCC2)c2nonc12 | n | n | n | n | n | x | x
CCOc1ccc(N(CC(=O)Nc2c(C)n(C)n(-c3ccccc3)c2=O)S(=O)(=O)c2cccs2)cc1 | n | x | n | x | x | x | x
O=C(Nc1cccc(S(=O)(=O)C(F)F)c1)c1ccc(S(=O)(=O)N2CCCC2)cc1 | n | n | n | n | n | x | x
CCOC(=O)c1c(NC(=O)C2CC2)sc2c1CC(C)(C)OC2 | n | n | n | n | n | x | x
O=C(Nc1ccc(F)cc1)OC1CC2CC1[C@H]1CCCCN1[C@H]2Cc1ccccc1 (stereo partly specified) | n | x | n | x | x | x | x
Cc1ccc(/C=C2\SC(N)=NC2=O)s1 | n | n | n | n | n | x | x
CCN1C/C(=C\c2cccc([N+](=O)[O-])c2)C(=O)/C(=C/c2cccc([N+](=O)[O-])c2)C1 | n | n | 12 | n | n | n | n
CCOC(=O)c1c2c3c(cccc3[nH]c1=O)C(=O)c1ccccc1-2 | n | n | n | n | n | x | x
CCOC(=O)[C@]12CCCCC/C=C\1N(Cc1ccc(OC)cc1)C(=O)[C@H]2CC(=O)NCCCCc1ccccc1 | n | x | n | x | x | x | x
CCOCCn1c(C(C)O)nc2ccccc21 (stereo unspecified) | n | n | 10 | n | n | n | n
Nc1nc(NCc2ccccc2)nc(NCc2ccccc2)c1[N+](=O)[O-] | n | n | n | n | n | x | x
CCN(CC)S(=O)(=O)c1ccc(/C=C/C(=O)Nc2ccccc2N2CCOCC2)cc1 | n | n | 9.6 | n | n | n | n
O=S1(=O)CC2c3ccc(F)cc3CN2CN1C1CCCC1 (stereo unspecified) | n | x | n | x | x | x | x
COC(=O)[C@]12C[C@H](CC(=O)NCc3ccc(OC)c(OC)c3)C(=O)N(CCC3=CCCCC3)C1=C[C@H](C1CCCC1)O[C@@H]2C | n | x | n | x | x | x | x
COc1ccc(/C=N/Nc2nnc(C)n2N)cc1OC(C)=O | n | n | 11.4 | n | n | n | n
CC(=O)Nc1ccc(NC(=O)c2ccc(N(Cc3ccccc3C)S(C)(=O)=O)cc2)cc1 | n | n | 14 | x | x | n | n
C=CCN1[C@H](C)COc2cc(F)ccc2S1(=O)=O | n | x | n | x | x | x | x
N=c1c(C(=O)NCC2CCCO2)cc2c(=O)n3ccccc3nc2n1C1CCCC1 (stereo unspecified) | n | n | n | n | n | x | x
COC(=O)C1=C(C)N(Cc2cccc(C(F)(F)F)c2)C(=NCc2ccccc2C(F)(F)F)NC1c1ccc(Cl)cc1 (stereo unspecified) | 13.7 | x | n | x | x | n | n
CCOC(CNC(=O)Cn1nc(C)c2ccccc21)OCC | n | n | 9.9 | n | n | n | n
COc1ccc(N2CC(C(=O)N[C@@H](C)C(=O)NCc3ccccc3OC)CC2=O)cc1 (stereo partly specified) | n | n | 9.8 | n | n | n | n
CC(O)(c1cccc(F)c1)c1nc(-c2cccc(F)c2)cs1 (stereo unspecified) | n | x | 11 | x | x | n | n
Cn1c(=O)[nH]c(=O)c2c1nc(N1CCCCCC1)n2CCOc1ccccc1 | n | n | 11 | n | n | n | n
SMILES | PLC-beta3 inh | PvdQ acylase | PLC-gamma1 inh | VIM-2 inh | IMP-1 inhibitor | PLCg1 ctr | PLCb3 confirm
Cc1ccc(CC2CC(=O)N(c3ccc(C)cc3)C2=O)cc1 (stereo unspecified) | n | n | n | n | n | x | x
COc1ccc([C@@H]2[C@@H]3C(=O)N(C(C)(C)C)C(=O)[C@@H]3[C@]3(Cc4ccccc4)C(=O)N(c4cccc(Cl)c4)C(=O)N23)cc1 | n | n | 9.6 | x | x | n | n
C[C@@H]1C[C@H]2[C@@H](Cc3ccccc3)C(=O)N3[C@H](c4ccccc4)[C@H](C)C[C@H]3[C@@H](Cc3ccccc3)C(=O)N2[C@@H]1c1ccccc1 | n | x | n | x | x | x | x
N#Cc1c(-c2ccc(Cl)cc2)nc2n(c1=O)CCCS2 | n | n | n | n | n | x | x
COC(=O)C1=C(C)N(Cc2ccccc2)C(=NCc2cccc(C(F)(F)F)c2)N[C@H]1c1cccc(F)c1 | n | n | 12.8 | n | n | n | n
O=C(O)c1cccc(-n2cccc2/C=C2/NC(=O)N(c3ccc(Cl)cc3)C2=O)c1 | n | n | 22 | n | n | n | n
CCCCN(CCCC)C(=S)N/N=C/c1c(C)[nH]n(-c2ccccc2)c1=O | n | n | 9.9 | n | n | n | n
CCc1ccc(OCCOCC(O)CN(CCO)CCO)cc1 (stereo unspecified) | 11 | n | n | n | n | n | n
C#CCN(C)CC/C=C1\c2ccccc2CSc2ccccc21 | n | n | 10 | n | n | n | n
Cc1nn(C)c(-c2n[nH]c(=S)n2-c2ccccc2)c1Cl | n | n | n | n | n | x | x
CCOC(=O)c1cc(-c2ccccc2)n[nH]1 | n | n | n | n | n | x | x
CCCCNS(=O)(=O)CC1NCCc2ccccc21 (stereo unspecified) | n | x | n | x | x | x | x
NC(N)=NC(N)=Nc1ccc(SC(F)(F)F)cc1 | n | n | 11 | n | n | n | n
Cn1cnnc1Sc1ccc(C(=O)NCCC23CC4CC(CC(C4)C2)C3)cc1[N+](=O)[O-] | n | n | 9.5 | n | n | n | n
O=C(CCc1ccccc1)N[C@H]1[C@H](OC(=O)c2cnccn2)CCC[C@]12C(=O)N(Cc1ccccc1)c1ccccc12 | n | x | n | x | x | x | x
COC(=O)c1ccc(Cl)c(NC(=O)CN(c2ccc(OC)cc2)S(=O)(=O)c2ccccc2)c1 | n | n | 13 | n | n | n | n
O=C(Nc1ccccc1)NC1CCCc2ccccc21 (stereo unspecified) | n | n | n | n | n | x | x
CCCn1c(SCC(=O)NC2CCCCC2)nnc1C1CC1 | n | n | n | n | n | x | x
c1cc(-c2nnc3n2N=C(c2ccc4c(c2)OCO4)CS3)ccn1 | n | x | n | x | x | x | x
COc1ccc(-c2cc(-c3nnc(SCC(=O)Nc4cccc(Cl)c4C)n3N)[nH]n2)cc1 | n | x | n | x | x | x | x
CN(C)C(=O)CSc1nc(-c2ccccc2)nc2c1CCCC2 | n | n | n | n | n | x | x
C=CCN1[C@@H](C)COc2cc(N3CCCC3)ccc2S1(=O)=O | n | x | n | x | x | x | x
CC(C)(C)N1C(=O)[C@H]2[C@@H](c3ccc(Br)cc3)N3C(=O)N(c4cccc(Cl)c4)C(=O)[C@@]3(Cc3ccccc3)[C@H]2C1=O | n | n | 10.1 | x | x | n | n
Cc1ccc(NC(=O)n2ncc3c(C)cccc32)c(C)c1 | n | n | 10.6 | n | n | n | n
Cc1cccc2c1cnn2C(=O)Nc1ccc(Br)cc1F | n | n | n | n | n | x | x
O=C(CN1C(=O)c2ccccc2S1(=O)=O)N1CCN(Cc2ccc3c(c2)OCO3)CC1 | n | n | 9.7 | n | n | n | n
O=C(CNS(=O)(=O)c1ccc(Br)s1)N1CCN(c2ccccn2)CC1 | n | x | n | x | x | x | x
C[C@H]1[C@@H](c2ccccc2)Oc2c(Cl)cccc2S(=O)(=O)N1C | n | x | n | x | x | x | x
